pIC50: −log10 of the molar value. Activity calls are given as the source filed them. No cut-off for these calls is given here.
Tests used:
[1] = system: HFL1; assay: Antifibrotic activity in HFL1 cells assessed as reduction in cell proliferation after 150 hrs by xCelligence analysis; conditions: Homo sapiens
[2] = system: HFL1; assay: Antifibrotic activity in HFL1 cells assessed as inhibition of cell viability at >1 uM after 48 hrs by sulforhodamine B assay relative to control; format: functional; conditions: Homo sapiens, HFL1, 48 h
Outline: (§1)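 HFL-1 human fetal lung fibroblasts (DMEM, 10% FCS, passages 14–18) seeded at 8000 cells/well, attached overnight, then exposed to a range of concentrations for 48 h in triplicate. Cells were fixed with TCA and stained with 0.4% SRB, bound dye was solubilized in Tris, and OD was read at 570 nm relative to control.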

[3] = system: HFL1; assay: Antifibrotic activity in HFL1 cells assessed as inhibition of cell viability after 48 hrs by sulforhodamine B assay; format: functional, cell-based; conditions: Homo sapiens, HFL1, 48 h
Outline: as §1

[4] = Antioxidant activity assessed as inhibition of superoxide anion generation measured for 3 mins by nitro blue tetrazolium assay; format: physicochemical; conditions: for Emax: 0.05 h
Outline: (§2)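 Cell-free superoxide generated by xanthine (1 mM) and xanthine oxidase (0.11 U/mL), with NBT (50 µM) as detector. Compounds in DMSO were tested up to 10 µM, with DMSO held at 0.1%. NBT reduction rate (dA560/dt) was read spectrophotometrically over 3 min from the linear part.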

[5] = system: HFL1; assay: Antifibrotic activity in HFL1 cells assessed as reduction in maximum rate of cell proliferation after 150 hrs by xCelligence analysis; format: functional, cell-based; conditions: Homo sapiens
Outline: (§3)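 HFL-1 cells were seeded at 20,000/well and monitored by real-time impedance (xCelligence). Compound or DMSO vehicle was added at ~30 h, once attachment was maximal, and cells were followed for another 150 h. P150 was taken as the signal difference between 30 h and 180 h; Pdot was the maximum slope of the curve.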

[6] = system: NCI-H460; assay: Cytotoxicity against human NCI-H460 cells assessed as cell growth at 10^-4 M after 48 hrs by sulforhodamine B assay relative to control; format: functional; conditions: NCI-H460, 48 h, read-out: Activity
Outline: (§4)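 Cells were inoculated and preincubated 24–48 h, then exposed to a single dose of 10^-4 M for 48 h. SRB protein staining was the endpoint, and growth percent was calculated versus untreated controls.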

[7] = system: HFL1; assay: Antifibrotic activity in HFL1 cells assessed as reduction in cell proliferation at 0.1 to 1 uM after 150 hrs by xCelligence analysis; format: functional, cell-based; conditions: Homo sapiens
Outline: as §3

[8] = Cytotoxicity against human SF268 cells assessed as cell growth at 10^-4 M after 48 hrs by sulforhodamine B assay relative to control; format: functional; conditions: SF-268, 48 h, read-out: Activity
Outline: as §4

[9] = system: MCF7; assay: Cytotoxicity against human MCF7 cells assessed as cell growth at 10^-4 M after 48 hrs by sulforhodamine B assay relative to control; format: functional; conditions: MCF7, 48 h, read-out: Activity
Outline: as §4

[10] = Antioxidant activity assessed as inhibition of superoxide anion generation upto 10 uM measured for 3 mins by nitro blue tetrazolium assay; format: physicochemical; conditions: 0.05 h
Outline: as §2

[11] = Growth inhibition of human HOP62 cells after 48 hrs by sulforhodamine B assay; format: functional; conditions: HOP-62, 48 h
Outline: (§5)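 NCI ~60-cell-line panel with five 10-fold dilutions (10^-4 to 10^-8 M) and 48 h continuous exposure, using an SRB endpoint. Percentage growth was derived from time-zero, control and treated absorbances. […] Values are expressed as > or < when outside the tested range.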

[12] = Growth inhibition of human HCT116 cells after 48 hrs by sulforhodamine B assay; format: functional; conditions: HCT-116, 48 h; for CC50: read-out: LC50 (the source's name)
Outline: (§6)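 NCI ~60-cell-line panel with five 10-fold dilutions (10^-4 to 10^-8 M) and 48 h continuous exposure, using an SRB endpoint. Percentage growth was derived from time-zero, control and treated absorbances. Values are expressed as > or < when outside the tested range.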

[13] = system: U-251; assay: Growth inhibition of human U251 cells after 48 hrs by sulforhodamine B assay; format: functional; conditions: U-251, 48 h
Outline: as §5

[14] = system: MDA-MB-231; assay: Growth inhibition of human MDA-MB-231 cells after 48 hrs by sulforhodamine B assay; format: functional; conditions: MDA-MB-231, 48 h
Outline: as §5

[15] = Growth inhibition of human HOP92 cells after 48 hrs by sulforhodamine B assay; format: functional; conditions: HOP-92, 48 h
Outline: as §5

[16] = Growth inhibition of human NCI60 cells after 48 hrs by sulforhodamine B assay; format: functional; conditions: NCI60, 48 h; for CC50: read-out: pLC50 (the source's name) (converted); for TGI: read-out: pTGI (converted)
Outline: as §6

[17] = system: MCF7; assay: Growth inhibition of human MCF7 cells after 48 hrs by sulforhodamine B assay; format: functional; conditions: MCF7, 48 h
Outline: as §5

[18] = Growth inhibition of human OVCAR3 cells after 48 hrs by sulforhodamine B assay; format: functional; conditions: OVCAR-3, 48 h
Outline: as §5

[19] = Growth inhibition of human RPMI8226 cells after 48 hrs by sulforhodamine B assay; format: functional; conditions: RPMI-8226, 48 h
Outline: as §5

[20] = system: KM12; assay: Growth inhibition of human KM12 cells after 48 hrs by sulforhodamine B assay; format: functional; conditions: KM12, 48 h
Outline: as §5

[21] = system: SR; assay: Growth inhibition of human SR cells after 48 hrs by sulforhodamine B assay; format: functional
Outline: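 NCI 60-cell-line panel, five-dose screen: cells inoculated and preincubated 24-48 h, then exposed continuously for 48 h to five 10-fold dilutions from 10^-4 to 10^-8 M. Protein measured by SRB staining at time zero, in untreated control and in treated wells.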

[22] = system: MDA-MB-435; assay: Growth inhibition of human MDA-MB-435 cells after 48 hrs by sulforhodamine B assay; format: functional; conditions: MDA-MB-435, 48 h
Outline: as §5

[23] = Growth inhibition of human SW620 cells after 48 hrs by sulforhodamine B assay; format: functional; conditions: SW-620, 48 h
Outline: as §5

[24] = read-out: LC50 (the source's name)

In the case of `CC(/C=N/N=C1\SC(CC(=O)Nc2cccc(C(F)(F)F)c2)C(=O)N1Cc1ccco1)=C\c1ccccc1` (mixture of isomers), the Activity [1] was “Dose-dependent effect”, the Emax [2] was 44.3% and the pIC50 [3] was 7.52.
In the case of `CC(=C/c1ccccc1)/C=C1\SC(N(C)c2ccc(O)cc2)=NC1=O`, the pIC50 [4] was 5.47, the Emax [4] was 55% and the Activity [1] was “Dose-dependent effect”. For the same molecule, the Activity [5] was “Dose-dependent effect”, the Emax [2] was 34% and the pIC50 [3] was 8.00.
`O=C1CS/C(=N/N=C/c2cccnc2)N1` gave an Emax [2] of 92.1% and a pIC50 [3] of 6.09.
`C=CCN1C(=O)/C(=C2/C(=O)Nc3ccccc32)S/C1=N\c1nccs1` showed a growth at 100 µM [6] of 49%, a pIC50 [4] of 5.88 and an Emax [4] of 86.5%. The Activity [7] was “Active”, the Emax [2] was 65.9% and the pIC50 [3] was 7.05. For the same molecule, the growth at 100 µM [8] was 82% and the growth at 100 µM [9] was 76%.
For `O=C1N=C(Nc2ccc(Cl)cc2)/C(=C/c2cccs2)S1`, the Activity [7] was “Active”, the Activity [5] was “Dose-dependent effect” and the Emax [2] was 79%. For the same molecule, the “inhibition (INH)” value [10] was “Not Active” and the pIC50 [3] was 6.24.
For `NS(=O)(=O)c1ccc(NC2=NC(=O)C(CC(=O)Nc3ccc(Br)cc3)S2)cc1` (racemic), the GI50 [11] was 15.6 µM, the TGI [11] was 31.7 µM and the CC50 [11, 24] was 64.3 µM. The growth at 100 µM [6] was 88%, the GI50 [12] was 21.8 µM and the TGI [12] was 43.5 µM. It also gave a CC50 [12] of 86.7 µM, a GI50 [13] of 20.7 µM and an LC50 (concentration killing 50% of cells) [13] of 94.3 µM. The TGI [13] was 44.2 µM, the GI50 [14] was 18.5 µM and the TGI [14] was 38.2 µM. For the same molecule, the CC50 [14, 24] was 78.6 µM, the growth at 100 µM [8] was 45% and the GI50 [15] was 24.3 µM. For the same molecule, the TGI [15] was 58.3 µM, the CC50 [15, 24] was greater than 100 µM and the GI50 [16] was 58.9 µM. For the same molecule, the CC50 [16] was 97.7 µM, the TGI [16] was 89.1 µM and the growth at 100 µM [9] was 24%.
For `O=C(CC1SC(=Nc2cccc(O)c2)NC1=O)Nc1ccc(Br)cc1` (racemic), the Emax [2] was 77.6%, the “inhibition (INH)” value [10] was “Not Active” and the pIC50 [3] was 6.80.
For `O=C1N=C(Nc2nccs2)S/C1=C1\C(=O)Nc2ccc(Br)cc21`, the pIC50 [4] was 6.42, the Emax [4] was 67.4% and the GI50 [16] was 95.5 µM. It also gave a CC50 [16] of 100 µM and a TGI [16] of 100 µM.
`Cc1cc(O)c(C(C)C)cc1NC1=NC(=O)S/C1=C\c1ccc(Cl)cc1` showed an Emax [2] of 75.5% and a pIC50 [3] of 7.52.
Molecule `O=C1N=C(Nc2ccc(O)cc2)S/C1=C\c1ccccc1` has a GI50 [17] of 0.25 µM, a TGI [17] greater than 100 µM and a CC50 [17, 24] greater than 100 µM. For the same molecule, the GI50 [18] was 0.71 µM, the TGI [18] was greater than 100 µM and the CC50 [18, 24] was greater than 100 µM. For the same molecule, the GI50 [12] was 0.32 µM, the TGI [12] was greater than 100 µM and the CC50 [12] was greater than 100 µM. The GI50 [19] was 0.6 µM, the TGI [19] was greater than 100 µM and the CC50 [19, 24] was greater than 100 µM. It also gave a GI50 [20] of 0.87 µM, a TGI [20] greater than 100 µM and a CC50 [20, 24] greater than 100 µM. For the same molecule, the Emax [2] was 23.8%, the GI50 [21] was 0.09 µM and the CC50 [21, 24] was greater than 100 µM. For the same molecule, the GI50 [13] was 0.68 µM, the LC50 (concentration killing 50% of cells) [13] was greater than 100 µM and the TGI [13] was greater than 100 µM. The pIC50 [3] was 7.05, the GI50 [22] was 0.21 µM and the TGI [22] was 0.92 µM. It also gave a CC50 [22, 24] greater than 100 µM, a GI50 [16] of 12.9 µM and a CC50 [16] of 100 µM. It also gave a TGI [16] of 89.1 µM, a GI50 [23] of 0.47 µM and a TGI [23] greater than 100 µM. The CC50 [23, 24] was greater than 100 µM.
In the case of `COc1ccc(/C=C2\SC(Nc3nnc(SCC(=O)Nc4ccc(Cl)cc4)s3)=NC2=O)cc1`, the pIC50 [4] was 6.09, the Emax [4] was 86.4% and the Emax [2] was 53.8%. For the same molecule, the pIC50 [3] was 6.80.
`O=C1N=C(Nc2ccc(O)cc2)S/C1=C\C=C/c1ccccc1` gave a growth at 100 µM [6] of 140%, a growth at 100 µM [8] of 103% and a growth at 100 µM [9] of 124%.
Work on `CN(C1=NC(=O)/C(=C/C(Cl)=C/c2ccc([N+](=O)[O-])cc2)S1)c1ccc(O)cc1` yielded a pIC50 [4] of 6.02 and an Emax [4] of 47.4%.

Reference: ChEMBL document CHEMBL3779799, “Antifibrotic and anticancer action of 5-ene amino/iminothiazolidinones” (Eur J Med Chem, 2016)
